According to paper PMC2889198 (Bioconjugate chemistry, 2009):

Legend:
[1] = tested on: Androgen receptor N-terminal domain (AR-NTD), C-terminal His6-tag; experiment: SPR binding kinetics of tris-NTA chip with His6-tagged AR-NTD; conditions: for kd Instant dissociation rate constant / ka Instant association rate constant: 25 °C, 1:1 binding model; for ka Instant association rate constant: Ni(II)-activated tris-NTA; for Kd: read-out: KD Equilibrium dissociation constant, 25 °C, 1:1 binding model
In short: (§1)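 Streptavidin chip washed with 50 mM NaOH/1 M NaCl and run in HBS-P pH 7.4 at 25 °C. Flow cell 1 is a blank; the others carry biotin-tris-NTA at about 50 RU. Each cycle: 5 mM NiCl2 activation, His6-protein injection (1–10 nM; mKate in 1 nM steps, 7 nM omitted), 0.3 M EDTA strip, 0.25% SDS/0.5 M NaCl rinse. Duplicates, double-referenced, global 1:1 Langmuir fit.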

[2] = tested on: Monomeric Katushka (mKate), C-terminal His6-tag; experiment: SPR binding kinetics of tris-NTA chip with His6-mKate; conditions: for kd Instant dissociation rate constant / ka Instant association rate constant: 25 °C, 1:1 binding model; for ka Instant association rate constant: 1~10 nM analyte; for Kd: read-out: KD Equilibrium dissociation constant, 25 °C, 1:1 binding model
In short: as §1

[3] = tested on: Tumor necrosis factor alpha-stimulated gene-6 (TSG6), C-terminal His6-tag; experiment: SPR binding kinetics of tris-NTA chip with His6-tagged TSG6; conditions: for ka Instant association rate constant / kd Instant dissociation rate constant: 25 °C, 1:1 binding model; for Kd: read-out: KD Equilibrium dissociation constant, 25 °C, 1:1 binding model
In short: as §1

His6-tagged peptide […] = experiment: SPR binding kinetics of tris-NTA chip with His6-peptide; conditions: for ka Instant association rate constant / kd Instant dissociation rate constant: 25 °C, 1:1 binding model; for Kd: read-out: KD Equilibrium dissociation constant, 25 °C, 1:1 binding model
[4] = molecular target: T1, Yeast cytosine deaminase (yCD), C-terminal His6-tag (Saccharomyces cerevisiae, UniProt Q12178); experiment: SPR binding kinetics of tris-NTA chip with His6-tagged yCD; conditions: for kon: read-out: ka Instant association rate constant; for koff: read-out: kd Instant dissociation rate constant
T1 sequence (Q12178 with tags, fused parts or gaps): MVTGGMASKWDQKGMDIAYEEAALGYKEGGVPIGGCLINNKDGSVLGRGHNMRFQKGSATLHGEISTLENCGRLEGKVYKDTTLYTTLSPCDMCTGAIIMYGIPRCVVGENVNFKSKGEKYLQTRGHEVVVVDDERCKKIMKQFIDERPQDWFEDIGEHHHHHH
In short: as §1

[5] = molecular target: hexahistidine (His6) tagged proteins; conditions: read-out: equilibrium dissociation constant KD between mono-NTA and His6; cited from earlier work

| SMILES | kd Instant dissociation rate constant [1] | ka Instant association rate constant [1] | Kd [1] [nM] | kd Instant dissociation rate constant [2] | ka Instant association rate constant [2] | Kd [2] [nM] | ka Instant association rate constant [3] | kd Instant dissociation rate constant [3] | Kd [3] [nM] | ka Instant association rate constant (His6-tagged peptide […]) | kd Instant dissociation rate constant (His6-tagged peptide […]) | Kd (His6-tagged peptide […]) [nM] | kon [4] [M⁻¹ s⁻¹] | koff [4] [s⁻¹] | Kd [5] [nM] |
| --- | --- | --- | --- | --- | --- | --- | --- | --- | --- | --- | --- | --- | --- | --- | --- |
| O=C(O)CN(CC(=O)O)[C@@H](CCCCNC(=O)CCOCCOCCOCCOCCNC(=O)CN(CC(=O)NCCOCCOCCOCCOCCC(=O)NCCCC[C@@H](C(=O)O)N(CC(=O)O)CC(=O)O)[C@@H](CCCCNC(=O)CCCC[C@@H]1SC[C@@H]2NC(=O)N[C@@H]21)C(=O)NCCOCCOCCOCCOCCC(=O)NCCCC[C@@H](C(=O)O)N(CC(=O)O)CC(=O)O)C(=O)O [Compound 6a] | 1.29 10^−3 S^−1 | 0.94 10^5 M^−1 S^−1 | 13.7 | 1.53 10^−3 S^−1 | 5.38 10^5 M^−1 S^−1 | 2.84 | 6.89 10^5 M^−1 S^−1 | 4.84 10^−3 S^−1 | 7.03 | 3.09 10^5 M^−1 S^−1 | 3.97 10^−3 S^−1 | 12.8 |  |  |  |
| O=C(O)CN(CC(=O)O)[C@@H](CCCCNC(=O)CN(CC(=O)NCCCC[C@@H](C(=O)O)N(CC(=O)O)CC(=O)O)[C@@H](CCCCNC(=O)CCCC[C@@H]1SC[C@@H]2NC(=O)N[C@@H]21)C(=O)NCCCC[C@@H](C(=O)O)N(CC(=O)O)CC(=O)O)C(=O)O [Compound 6b] | 1.40 10^−3 S^−1 | 0.81 10^5 M^−1 S^−1 | 17.3 |  |  |  | 19.4 10^5 M^−1 S^−1 | 5.78 10^−3 S^−1 | 3 | 1.86 10^5 M^−1 S^−1 | 1.85 10^−3 S^−1 | 9.95 | 119000 | 0.00083 |  |
| O=C(O)CN(CC(=O)O)[C@@H](CCCNC(=O)CN(CC(=O)NCCC[C@@H](C(=O)O)N(CC(=O)O)CC(=O)O)[C@@H](CCCCNC(=O)CCCC[C@@H]1SC[C@@H]2NC(=O)N[C@@H]21)C(=O)NCCC[C@@H](C(=O)O)N(CC(=O)O)CC(=O)O)C(=O)O [Compound 6c] | 0.27 10^−3 S^−1 | 1.44 10^5 M^−1 S^−1 | 1.87 | 0.43 10^−3 S^−1 | 10.6 10^5 M^−1 S^−1 | 0.4 | 3.92 10^5 M^−1 S^−1 | 0.008 10^−3 S^−1 | 0.02 | 2.19 10^5 M^−1 S^−1 | 0.72 10^−3 S^−1 | 3.29 | 197000 | 0.00059 |  |
| O=C(O)CN(CC(=O)O)CC(=O)O [NTA, Nitrilotriacetic acid] |  |  |  |  |  |  |  |  |  |  |  |  |  |  | 10000 |
